# Reference: ChEMBL document CHEMBL1125273, “Synthesis and biological evaluation of quinocarcin derivatives: thioalkyl-substituted quinones and hydroquinones” (J Med Chem, 1991)
# Legend:
# HeLa = assay: In vitro concentration required to inhibit the growth of HeLa S3 cells by 50%; format: functional, cell-based; settings: Homo sapiens
# In short: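 HeLa S3 cells (5 × 10⁴) seeded in Eagle's MEM with 10% FBS and 0.06 mg/mL kanamycin; graded drug concentrations, diluted in growth medium, added 24 h after seeding. Incubated 72 h at 37 °C, humidified 5% CO₂. Monolayers then washed, detached with 0.05% trypsin/0.02% EDTA and counted electronically; IC50 taken as concentration giving 50% growth inhibition.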
# [1] = Antitumor activity in vivo in CD2F1 mice measured in terms of percent increase in lifespan calculated at a dose of 3.13 mg/kg intraperitoneally on days 1-5.; format: functional; settings: Mus musculus, ip, route intraperitoneal
# In short: (§1)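 P388 lymphocytic leukemia cells (1×10^6) were implanted ip into CD2F1 mice (about 22 g), five mice per group. Drug was given ip from the day after implantation, either once (day 1) or daily on days 1–5. ILS = (T/C − 1) × 100, where T and C are the median survival times of treated and control mice.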
# [2] = Antitumor activity in vivo in CD2F1 mice measured in terms of percent increase in lifespan calculated at a dose of 6.25 mg/kg intraperitoneally on day one.; format: functional; settings: Mus musculus, ip, route intraperitoneal; in short: as §1
# Homo sapiens [3] = assay: Ratio of ILS tested compound/quinocarcin against human mammary carcinoma MX-1 cell line implanted subcutaneously in mice and the compound administered intravenously at a dose of 2.97 mg/kg on days 1-5.; format: functional; settings: route intravenous
# Homo sapiens [4] = assay: Ratio of ILS tested compound/quinocarcin against human mammary carcinoma MX-1 cell line implanted subcutaneously in mice and the compound administered intravenously at a dose of 4.67 mg/kg on days 1-5.c means number of cured mice.; format: functional; settings: route intravenous
# [5] = Ratio of the ILS tested compound/quinocarcin was determined in CD2F1 mice on days 1-5.; format: functional, Mus musculus
# In short: (§2)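 CD2F1 mice (5 per group) received 10^6 P388 cells ip. Drug was given ip on day 1 or on days 1–5. ILS was taken as (T/C − 1) × 100 from median survival times, and each compound's ILS was divided by the ILS of quinocarcin.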
# [6] = Ratio of the ILS tested compound/quinocarcin was determined for day one in CD2F1 mice.; format: functional, Mus musculus; in short: as §2
# CCRF S-180 [7] = assay: Ratio of ILS tested compound/quinocarcin against murine sarcoma S-180 tumor cell line implanted subcutaneously in mice and the compound administered intravenously at a dose of 3.13 mg/kg on days 1-5.; format: functional, Mus musculus; settings: route intravenous
# [8] = Antitumor activity in vivo in CD2F1 mice measured in terms of percent increase in lifespan calculated at a dose of 12.5 mg/kg intraperitoneally on day one.; format: functional; settings: Mus musculus, ip, route intraperitoneal; in short: as §1
# Homo sapiens [9] = assay: Ratio of ILS tested compound/quinocarcin against human mammary carcinoma MX-1 cell line implanted subcutaneously in mice and the compound administered intravenously at a dose of 4.41 mg/kg on days 1-5.; format: functional; settings: route intravenous
# [10] = Antitumor activity in vivo in CD2F1 mice measured in terms of percent increase in lifespan calculated at a dose of 6.25 mg/kg intraperitoneally on days 1-5.; format: functional; settings: Mus musculus, ip, route intraperitoneal; in short: as §1
# CCRF S-180 [11] = assay: Ratio of ILS tested compound/quinocarcin against murine sarcoma S-180 tumor cell line implanted subcutaneously in mice and the compound administered intravenously at a dose of 4.41 mg/kg on days 1-5.; format: functional, Mus musculus; settings: route intravenous
# [12] = Antitumor activity in vivo in CD2F1 mice measured in terms of percent increase in lifespan calculated at a dose of 50 mg/kg intraperitoneally on day one.; format: functional; settings: Mus musculus, ip, route intraperitoneal; in short: as §1
# [13] = Antitumor activity in vivo in CD2F1 mice measured in terms of percent increase in lifespan calculated at a dose of 25 mg/kg intraperitoneally on day one.; format: functional; settings: Mus musculus, ip, route intraperitoneal; in short: as §1
# CCRF S-180 [14] = assay: Ratio of ILS tested compound/quinocarcin against murine sarcoma S-180 tumor cell line implanted subcutaneously in mice and the compound administered intravenously at a dose of 12.5 mg/kg on days 1-5.; format: functional, Mus musculus; settings: route intravenous
# Homo sapiens [15] = assay: Ratio of ILS tested compound/quinocarcin against human mammary carcinoma MX-1 cell line implanted subcutaneously in mice and the compound administered intravenously at a dose of 9.35 mg/kg on days 1-5.; format: functional; settings: route intravenous
# Homo sapiens [16] = assay: Ratio of ILS tested compound/quinocarcin against human mammary carcinoma MX-1 cell line implanted subcutaneously in mice and the compound administered intravenously at a dose of 5.96 mg/kg on days 1-5.; format: functional; settings: route intravenous
# [17] = Antitumor activity in vivo in CD2F1 mice measured in terms of percent increase in lifespan calculated at a dose of 12.5 mg/kg intraperitoneally on days 1-5.; format: functional; settings: Mus musculus, ip, route intraperitoneal; in short: as §1
# CCRF S-180 [18] = assay: Ratio of ILS tested compound/quinocarcin against murine sarcoma S-180 tumor cell line implanted subcutaneously in mice and the compound administered intravenously at a dose of 6.25 mg/kg on days 1-5.; format: functional, Mus musculus; settings: route intravenous
# Homo sapiens [19] = assay: Ratio of ILS tested compound/quinocarcin against human mammary carcinoma MX-1 cell line implanted subcutaneously in mice and the compound administered intravenously at a dose of 12.7 mg/kg on days 1-5.c means number of cured mice.; format: functional; settings: route intravenous
# Co-3 [20] = assay: Ratio of ILS tested compound/quinocarcin against Co-3 tumor cell line implanted subcutaneously in mice and the compound administered intravenously at a dose of 5.58 mg/kg on days 1-5.; format: functional, Homo sapiens; settings: route intravenous
# Homo sapiens [21] = assay: Ratio of ILS tested compound/quinocarcin against human mammary carcinoma MX-1 cell line implanted subcutaneously in mice and the compound administered intravenously at a dose of 5.58 mg/kg on days 1-5.c means number of cured mice.; format: functional; settings: route intravenous
# Co-3 [22] = assay: Ratio of ILS tested compound/quinocarcin against Co-3 tumor cell line implanted subcutaneously in mice and the compound administered intravenously at a dose of 9.18 mg/kg on days 1-5.; format: functional, Homo sapiens; settings: route intravenous
# CCRF S-180 [23] = assay: Ratio of ILS tested compound/quinocarcin against murine sarcoma S-180 tumor cell line implanted subcutaneously in mice and the compound administered intravenously at a dose of 5.85 mg/kg on days 1-5.; format: functional, Mus musculus; settings: route intravenous
# St-4 [24] = assay: Ratio of ILS tested compound/quinocarcin against St-4 tumor cell line implanted subcutaneously in mice and the compound administered intravenously at a dose of 9.18 mg/kg on days 1-5.; format: functional, Homo sapiens; settings: route intravenous
# St-4 [25] = assay: Ratio of ILS tested compound/quinocarcin against St-4 tumor cell line implanted subcutaneously in mice and the compound administered intravenously at a dose of 5.58 mg/kg on days 1-5.; format: functional, Homo sapiens; settings: route intravenous
# Homo sapiens [26] = assay: Ratio of ILS tested compound/quinocarcin against human mammary carcinoma MX-1 cell line implanted subcutaneously in mice and the compound administered intravenously at a dose of 3.55 mg/kg on days 1-5.; format: functional; settings: route intravenous
# [27] = Antitumor activity in vivo in CD2F1 mice measured in terms of percent increase in lifespan calculated at a dose of 200 mg/kg intraperitoneally on day one.; format: functional; settings: Mus musculus, ip, route intraperitoneal; in short: as §1
# [28] = Antitumor activity in vivo in CD2F1 mice measured in terms of percent increase in lifespan calculated at a dose of 37.5 mg/kg intraperitoneally on day one.; format: functional; settings: Mus musculus, ip, route intraperitoneal; in short: as §1
# Co-3 [29] = assay: Ratio of ILS tested compound/quinocarcin against Co-3 tumor cell line implanted subcutaneously in mice and the compound administered intravenously at a dose of 13.8 mg/kg on days 1-5.; format: functional, Homo sapiens; settings: route intravenous
# Homo sapiens [30] = assay: Ratio of ILS tested compound/quinocarcin against human mammary carcinoma MX-1 cell line implanted subcutaneously in mice and the compound administered intravenously at a dose of 4.41 mg/kg on days 1-5.c means number of cured mice.; format: functional; settings: route intravenous
# Homo sapiens [31] = assay: Ratio of ILS tested compound/quinocarcin against human mammary carcinoma MX-1 cell line implanted subcutaneously in mice and the compound administered intravenously at a dose of 5.59 mg/kg on days 1-5.c means number of cured mice.; format: functional; settings: route intravenous
# LC-06 cell line = assay: Ratio of ILS tested compound/quinocarcin against LC-06 cell lines implanted subcutaneously in mice and the compound administered intravenously at a dose of 5.59 mg/kg on days 1-5.; format: functional, Homo sapiens; settings: route intravenous
# CCRF S-180 [32] = assay: Ratio of ILS tested compound/quinocarcin against murine sarcoma S-180 tumor cell line implanted subcutaneously in mice and the compound administered intravenously at a dose of 10 mg/kg on days 1-5.; format: functional, Mus musculus; settings: route intravenous
# St-4 [33] = assay: Ratio of ILS tested compound/quinocarcin against St-4 tumor cell line implanted subcutaneously in mice and the compound administered intravenously at a dose of 8.78 mg/kg on days 1-5.; format: functional, Homo sapiens; settings: route intravenous
# [34] = Antitumor activity in vivo in CD2F1 mice measured in terms of percent increase in lifespan calculated at a dose of 5-10 mg/kg intraperitoneally on days 1-5.; format: functional, Mus musculus; in short: as §1
# St-4 [35] = assay: Ratio of ILS tested compound/quinocarcin against St-4 tumor cell line implanted subcutaneously in mice and the compound administered intravenously at a dose of 13.8 mg/kg on days 1-5.; format: functional, Homo sapiens; settings: route intravenous
compound,measurement,setting,value
CC(C)SC1=C(SC(C)C)C(=O)C2=C(C[C@H]3[C@H]4[C@H](C(=O)O)C[C@@H](C5OC[C@@H]2N53)N4C)C1=O (some centres not stated),IC50,HeLa,0.0019 µg/mL
same,ILS at 3.13 mg/kg,[1],98%
same,ILS at 6.25 mg/kg,[2],69%
same,T/C,Homo sapiens [3],0.046
same,T/C,Homo sapiens [4],0
same,R,[5],1.11
same,R,[6],1.57
same,T/C,CCRF S-180 [7],0.73
CSC1=C(SC)C(=O)C2=C(C[C@H]3[C@H]4[C@H](C(=O)O)C[C@@H](C(C#N)N3[C@H]2CO)N4C)C1=O (some centres not stated),IC50,HeLa,0.13 µg/mL
same,ILS at 12.5 mg/kg,[8],53%
same,T/C,Homo sapiens [9],0.67
same,R,[5],0.59
same,R,[6],1.23
same,ILS at 6.25 mg/kg,[10],71%
same,T/C,CCRF S-180 [11],1.06
COc1c2c(c(OC)c(SC(C)C)c1SC(C)C)[C@H](CO)N1C(C#N)[C@@H]3C[C@@H](C(=O)O)[C@H]([C@@H]1C2)N3C (some centres not stated),ILS at 50 mg/kg,[12],7%
same,IC50,HeLa,0.17 µg/mL
CC(C)SC1=C(SC(C)C)C(=O)C2=C(C[C@H]3[C@H]4[C@H](C(=O)O)C[C@@H](C(C#N)N3[C@H]2CO)N4C)C1=O (some centres not stated),ILS at 25 mg/kg,[13],65%
same,IC50,HeLa,0.012 µg/mL
same,T/C,CCRF S-180 [14],0.37
same,R,[5],1.35
same,R,[6],1.48
same,T/C,Homo sapiens [15],0.22
same,T/C,Homo sapiens [16],0.83
same,ILS at 12.5 mg/kg,[17],119%
CSc1c(O)c2c(c(O)c1SC)[C@H](CO)N1C(C#N)[C@@H]3C[C@@H](C(=O)O)[C@H]([C@@H]1C2)N3C (some centres not stated),T/C,CCRF S-180 [18],0.4
same,IC50,HeLa,0.09 µg/mL
same,ILS at 3.13 mg/kg,[1],92%
same,T/C,Homo sapiens [19],0
same,ILS at 6.25 mg/kg,[2],47%
same,T/C,Homo sapiens [9],0.067
same,R,[5],0.86
same,R,[6],1.09
CSC1=C(SC)C(=O)C2=C(C[C@H]3[C@H]4[C@H](C(=O)O)C[C@@H](C5OC[C@@H]2N53)N4C)C1=O (some centres not stated),IC50,HeLa,0.019 µg/mL
same,ILS at 3.13 mg/kg,[1],91%
same,T/C,Co-3 [20],0.43
same,T/C,Homo sapiens [21],0.006
same,T/C,Co-3 [22],0.21
same,T/C,CCRF S-180 [23],0.86
same,ILS at 6.25 mg/kg,[2],48%
same,R,[5],0.88
same,R,[6],1.85
same,T/C,St-4 [24],0.2
same,T/C,St-4 [25],0.56
same,T/C,Homo sapiens [26],0.21
CCOC(=O)CSc1c(O)c2c(c(O)c1SCC(=O)OCC)[C@H](CO)N1C(C#N)[C@@H]3C[C@@H](C(=O)O)[C@H]([C@@H]1C2)N3C (some centres not stated),ILS at 200 mg/kg,[27],37%
same,IC50,HeLa,> 10 µg/mL
same,R,[6],0.9
COc1c2c(c(OC)c(SC(C)C)c1SC(C)C)[C@@H]1COC3[C@@H]4C[C@@H](C(=O)O)[C@H]([C@H](C2)N31)N4C (some centres not stated),ILS at 37.5 mg/kg,[28],9%
same,IC50,HeLa,0.05 µg/mL
COc1cccc2c1[C@@H]1COC3[C@@H]4C[C@@H](C(=O)O)[C@H]([C@H](C2)N31)N4C (some centres not stated),T/C,Co-3 [29],0.22
same,IC50,HeLa,0.11 µg/mL
same,ILS at 12.5 mg/kg,[8],48%
same,T/C,Homo sapiens [30],0
same,T/C,Homo sapiens [31],0.01
same,T/C,LC-06 cell line,0.23
same,T/C,CCRF S-180 [32],0.74
same,R,[5],1
same,T/C,St-4 [33],0.55
same,R,[6],1
same,ILS,[34],120%
same,T/C,St-4 [35],0.42
